Results on 20 compounds are retold here after ChEMBL document CHEMBL1777799, “Design, synthesis, and biological evaluation of substituted hydrazone and pyrazole derivatives as selective COX-2 inhibitors: Molecular docking study” (Bioorg Med Chem, 2011).

Each structure is given as a SMILES string. pIC50: −log10 of the molar value. The source made the active and inactive calls. The rule behind the calls is not given here.

Test [1] has as its target T1, Prostaglandin G/H synthase 1 (Ovis aries, UniProt P05979).
T1 sequence (P05979 whole entry): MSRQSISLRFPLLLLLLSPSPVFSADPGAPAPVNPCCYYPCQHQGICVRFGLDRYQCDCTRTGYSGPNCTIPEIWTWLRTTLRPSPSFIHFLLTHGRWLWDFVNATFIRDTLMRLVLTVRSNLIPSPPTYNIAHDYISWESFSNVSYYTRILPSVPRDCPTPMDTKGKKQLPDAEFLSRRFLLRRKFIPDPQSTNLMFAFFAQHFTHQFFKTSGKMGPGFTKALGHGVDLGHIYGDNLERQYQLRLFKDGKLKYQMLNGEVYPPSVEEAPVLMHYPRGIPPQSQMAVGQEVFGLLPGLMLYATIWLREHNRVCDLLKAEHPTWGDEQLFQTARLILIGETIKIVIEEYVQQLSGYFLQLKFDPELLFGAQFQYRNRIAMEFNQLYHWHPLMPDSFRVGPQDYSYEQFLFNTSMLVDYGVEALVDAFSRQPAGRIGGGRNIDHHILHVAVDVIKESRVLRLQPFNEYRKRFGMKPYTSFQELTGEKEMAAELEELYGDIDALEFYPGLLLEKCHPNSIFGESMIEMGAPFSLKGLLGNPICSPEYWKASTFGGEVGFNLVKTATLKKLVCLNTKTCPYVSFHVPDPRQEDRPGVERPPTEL
Briefly: Inhibition of ovine COX1 assessed as PGF2alpha production from PGH2 after 5 mins by enzyme immunoassay. In short, it runs like this: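 Ovine COX-1 in reaction buffer with 2 mM phenol and heme, preincubated with six test concentrations (1 mL final) for 5 min at 37 °C. Arachidonic acid was then added and the reaction stopped with 1 M HCl after 2 min. Prostanoids were reduced with stannous chloride and quantified by competitive acetylcholinesterase-tracer EIA (Ellman's reagent, 410 nm). IC50 came from concentration–inhibition curves, duplicate determinations.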

The subject of test [2] is Rattus norvegicus. The test is described as follows: Antiinflammatory activity in Sprague-Dawley rat assessed as inhibition of carrageenan-induced foot paw oedema at 200 mg/kg, ip after 2 hrs by plethysmometer analysis relative to control. The class given is functional. The following applies: for inhibition in vivo at 200 mg/kg: route intraperitoneal. An outline of the steps:
(§1)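 Male Sprague–Dawley rats (250 g), fasted at least 16 h with water available. Compounds were given i.p. as a 1 mL suspension in 0.5% methyl cellulose; controls received vehicle. Paw volume was read by water-displacement plethysmometer before treatment and 1 and 2 h after. Activity (%) = (1 − D/C) × 100, where D and C are paw-volume changes in treated and control rats; mean ± SEM, n = 4–6.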

In test [3] the test system is Rattus norvegicus. The test is described as follows: Antiinflammatory activity in Sprague-Dawley rat assessed as inhibition of carrageenan-induced foot paw oedema at 200 mg/kg, ip after 1 hr by plethysmometer analysis relative to control. It is filed as functional. The following applies: for inhibition in vivo at 200 mg/kg: route intraperitoneal. An outline of the steps: as §1

The target of test [4] is T2, Prostaglandin G/H synthase 1 (Ovis aries) (UniProt P05979).
T2 sequence (whole entry): T1 sequence (P05979 whole entry)
The test is described as follows: Inhibition of ovine COX1 assessed as PGF2alpha production from PGH2 at 100 uM after 5 mins by enzyme immunoassay. An outline of the steps:
(§2)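 Enzyme (ovine COX-1) with heme in buffer containing 2 mM phenol was preincubated with the test compound for 5 min at 37 °C, then given arachidonic acid for 2 min before quenching with 1 M HCl. Products were reduced with stannous chloride and measured by competitive PG-tracer EIA at 410 nm. Percent inhibition was calculated against control incubations.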

The target in test [5] is T2, Prostaglandin G/H synthase 1 (Ovis aries). The test is described as follows: Inhibition of ovine COX1 assessed as PGF2alpha production from PGH2 at 0.5 uM after 5 mins by enzyme immunoassay. In short, it runs like this:
as §2

In test [6] the test system is Rattus norvegicus. The test is described as follows: Antiinflammatory activity in Sprague-Dawley rat assessed as inhibition of carrageenan-induced foot paw oedema at 100 mg/kg, ip after 1 hr by plethysmometer analysis relative to control. It is filed as functional. The following applies: route intraperitoneal. An outline of the steps:
as §1

Test [7] relates to Rattus norvegicus. The test is described as follows: Antiinflammatory activity in ip dosed Sprague-Dawley rat assessed as inhibition of carrageenan-induced foot paw oedema after 2 hrs by plethysmometer analysis. The class given is functional. In short, it runs like this: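 Rat carrageenan paw oedema: male Sprague–Dawley rats (250 g), fasted ≥16 h, dosed i.p. with a 1 mL suspension in 0.5% methyl cellulose. Paw swelling was measured by plethysmometer water displacement, and percent inhibition was taken against vehicle controls.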

Test [8] has as its system Rattus norvegicus. The test is described as follows: Antiinflammatory activity in Sprague-Dawley rat assessed as inhibition of carrageenan-induced foot paw oedema at 100 mg/kg, ip after 2 hrs by plethysmometer analysis relative to control. It is filed as functional. The following applies: route intraperitoneal. An outline of the steps: as §1

As for `O=[N+]([O-])c1ccc(N/N=C2/C(c3ccc(Cl)cc3)=NN=C2C(F)(F)F)cc1`, the negative logarithm of the IC50 (pIC50) in test [1] was less than 4.30. Moreover, the inhibition in vivo at 200 mg/kg is 7% in test [2] and 4% in test [3].
For the compound `O=C(/C(=N\Nc1ccccc1Cl)C(=O)C(F)(F)F)c1ccc(Cl)cc1`, the inhibition was 25% in test [4] and 31% in test [5]. Further, the pIC50 in test [1] was less than 4.30. Besides, the inhibition in vivo at 200 mg/kg was found to be 41.7% in test [2] and 47.1% in test [3]. For the same compound, the inhibition in vivo at 100 mg/kg turned out to be 0% in test [6] and 19.3% in test [8]. Further, in test [7], the ED50 was 260 mg/kg.
Consider `COc1ccc(N/N=C2/C(c3ccc(Cl)cc3)=NN=C2C(F)(F)F)cc1`, for which the pIC50 in test [1] was less than 4.30. Further, the inhibition result in test [2] and in test [3] was “inactive” in each case.
As for `O=C(/C(=N\Nc1cc(C(F)(F)F)cc(C(F)(F)F)c1)C(=O)C(F)(F)F)c1ccc(Cl)cc1`, the negative logarithm of the IC50 (pIC50) in test [1] is less than 4.30. Besides, the inhibition in vivo at 200 mg/kg in test [2] turned out to be 88.4%; in test [3] it was 80%. Further, the inhibition in vivo at 100 mg/kg in test [6] was found to be 33%; in test [8] it was 59%. The 50% effective dose (ED50) in test [7] was determined as 112 mg/kg.
As to `O=C(O)Cc1ccccc1Nc1c(Cl)cccc1Cl` [DICLOFENAC SODIUM], the inhibition in vivo at 100 mg/kg in test [6] amounted to 88.5%; in test [8], 89.5%.
Regarding `O=C1CCC/C1=C\c1c(C(F)(F)F)nn(-c2ccccc2)c1-c1ccc(Cl)cc1`, in test [1], the pIC50 was less than 4.30. For the same compound, the inhibition in vivo at 200 mg/kg in test [2] is 82%; in test [3] it was 80.7%. Further, the inhibition in vivo at 100 mg/kg in test [6] was 37%; in test [8], 67%. Further, the ED50 in test [7] stood at 118 mg/kg.
With `FC(F)(F)C1=NN=C(c2ccc(Cl)cc2)/C1=N/Nc1ccc(Br)cc1`, in test [1], the pIC50 is less than 4.30. Further, the values for the inhibition in vivo at 200 mg/kg in test [2] and in test [3] were 52.1% and 26.3%, respectively. Moreover, the inhibition in vivo at 100 mg/kg in test [6] came out at 17.5%; in test [8] it was 31.3%. The ED50 in test [7] came out at 180 mg/kg.
With `FC(F)(F)C1=NN=C(c2ccc(Cl)cc2)/C1=N/Nc1cc(C(F)(F)F)cc(C(F)(F)F)c1`, the pIC50 in test [1] was less than 4.30. Also, the inhibition in vivo at 200 mg/kg was 28.8% in test [2] and 40.8% in test [3]. In addition, the inhibition in vivo at 100 mg/kg in test [6] turned out to be 3.4%; in test [8] it was 17.3%.
As to `FC(F)(F)C1=NN=C(c2ccc(Cl)cc2)/C1=N/Nc1ccccc1Cl`, the pIC50 in test [1] is less than 4.30. Moreover, the inhibition in vivo at 200 mg/kg came to 15.1% in test [2] and 38.4% in test [3].
Take `O=C(/C(=N\Nc1ccc(Cl)cc1)C(=O)C(F)(F)F)c1ccc(Cl)cc1`: the pIC50 in test [1] was less than 4.30. The inhibition in vivo at 200 mg/kg in test [2] was 35.2%; in test [3], 26.7%.
As for `O=Cc1c(C(F)(F)F)nn(-c2ccccc2)c1-c1ccc(Cl)cc1`, the negative-log IC50 (pIC50) in test [1] was less than 4.30. In addition, the inhibition in vivo at 200 mg/kg in test [2] amounted to 59.1%; in test [3] it was 75%. The results for the inhibition in vivo at 100 mg/kg in test [6] and in test [8] were 24.1% and 40.3%, respectively. Also, the ED50 in test [7] came to 190 mg/kg.
`CN1CCC(=O)/C(=C/c2c(C(F)(F)F)nn(-c3ccccc3)c2-c2ccc(Cl)cc2)C1`: the negative logarithm of the IC50 (pIC50) in test [1] is less than 4.30. In addition, the inhibition in vivo at 200 mg/kg amounted to 20.3% in test [2] and 6.7% in test [3].
For the compound `O=C(/C(=N\Nc1ccc(Br)cc1)C(=O)C(F)(F)F)c1ccc(Cl)cc1`, the pIC50 in test [1] was less than 4.30. Further, the inhibition in vivo at 200 mg/kg in test [2] was 33.8%; in test [3], 35%. Moreover, the inhibition in vivo at 100 mg/kg in test [6] was 0%; in test [8], 13.9%. The ED50 in test [7] was found to be 280 mg/kg.
`COc1ccc(N/N=C(\C(=O)c2ccc(Cl)cc2)C(=O)C(F)(F)F)cc1`: the inhibition was 25% in test [4] and 31% in test [5]. Further, the negative logarithm of the IC50 (pIC50) in test [1] was less than 4.30. Moreover, the inhibition in vivo at 200 mg/kg in test [2] stood at 42.2%; in test [3] it was 27.6%. In addition, the inhibition in vivo at 100 mg/kg in test [6] was found to be 0%; in test [8] it was 3.8%. For the same compound, the ED50 in test [7] came to 240 mg/kg.
On to `CCN1CCC(=O)/C(=C/c2c(C(F)(F)F)nn(-c3ccccc3)c2-c2ccc(Cl)cc2)C1`, for which, in test [1], the negative-log IC50 (pIC50) was less than 4.30. The inhibition in vivo at 200 mg/kg in test [2] turned out to be 89.7%; in test [3], 80%. Besides, the inhibition in vivo at 100 mg/kg in test [6] turned out to be 41%; in test [8], 64%. For the same compound, the ED50 in test [7] is 120 mg/kg.
For `O=C1CCCC/C1=C\c1c(C(F)(F)F)nn(-c2ccccc2)c1-c1ccc(Cl)cc1`, the negative logarithm of the IC50 (pIC50) in test [1] is less than 4.30. Further, the values for the inhibition in vivo at 200 mg/kg in test [2] and in test [3] were 23.9% and 33.7%, respectively.
For the compound `O=C(/C(=N\Nc1ccc([N+](=O)[O-])cc1)C(=O)C(F)(F)F)c1ccc(Cl)cc1`, the inhibition in test [4] came out at 25%; in test [5] it was 31%. Also, in test [1], the negative-log IC50 (pIC50) was less than 4.30. In addition, the results for the inhibition in vivo at 200 mg/kg in test [2] and in test [3] were 57.3% and 35.8%, respectively. The inhibition in vivo at 100 mg/kg in test [6] was 0%; in test [8], 17.9%. Further, in test [7], the median effective dose (ED50) amounted to 170 mg/kg.
For `FC(F)(F)C1=NN=C(c2ccc(Cl)cc2)/C1=N/Nc1ccc(Cl)cc1`, the pIC50 in test [1] was less than 4.30. For the same compound, the inhibition in vivo at 200 mg/kg in test [2] came out at 9.1%; in test [3], 8.1%.
Take `O=C(/C=C/c1c(C(F)(F)F)nn(-c2ccccc2)c1-c1ccc(Cl)cc1)c1ccccc1`: the pIC50 in test [1] was less than 4.30. For the same compound, the inhibition in vivo at 200 mg/kg in test [2] came out at 2.6%; in test [3] it was 1.8%.
In the case of `O=C(/C=C/c1c(C(F)(F)F)nn(-c2ccccc2)c1-c1ccc(Cl)cc1)c1ccc(Cl)cc1`, the pIC50 in test [1] was less than 4.30. The values for the inhibition in vivo at 200 mg/kg in test [2] and in test [3] were 4.4% and 1.5%, respectively.
